This assay concerns HEK293. The experiment in a line: Inhibition of Wnt/beta-catenin (unknown origin) signaling pathway expressed in HEK293 cells assessed as inhibition of TCF4 transcriptional activity at 5 to 40 uM after 24 hrs by TOPflash reporter gene assay. The assay is classed as cell-based. Particulars: Homo sapiens. In short, it runs like this: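 HEK293 cells seeded at 1.5 × 10^4 per well and cotransfected (Lipofectamine 2000) with TOPflash luciferase reporter 0.1 μg, Renilla 0.005 μg for normalization, pcDNA β-catenin 0.02 μg and TCF4 expression vector 0.004 μg to activate Wnt; 24 h later treated with compound or solvent for 24 h; dual luciferase read-out, Renilla-normalized, relative to vehicle; triplicate.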
In general terms: A reporter such as luciferase makes a cellular process visible.

The source made the active and inactive calls. The calls are words filed in the database; no cut-off is given here.

Consider `COc1ccccc1/C=C/C=O`, for which the inhibition result was “Active”.

These data come from ChEMBL document CHEMBL2406979, “Antitumor activity of 2-hydroxycinnamaldehyde for human colon cancer cells through suppression of β-catenin signaling” (J Nat Prod, 2013).
